High-throughput results (PubChem)
M1 agonist = agonists of M1 muscarinic receptor; CHO-M1 cells, Fluo-4 calcium fluorescence, agonist mode; stronger effect = higher value; B-score at 10 µM; 3% of 64,000 active; AID 626;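 active = fluorescence rise, raw or as B-score row- and column-corrected plate score, outside the 99.7% band of its plate's samples, either direction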
S1P3 agonist = activates the human S1P3 receptor; AID 373; 0.1% of 60,000 active; S1P3 NFAT-BLA reporter cells, agonism, FRET ratio; relative to 1 µM S1P, basal subtracted; activation, % at 4.5 µM; Q99500;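 active = activation above the screen-wide mean plus 3 SD, cut at about 4.5% in these data, passing the limit was not always enough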
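Assay system: CHO cells stably expressing human S1P3, Gα16 and NFAT-β-lactamase reporter. Timing: overnight plating, 4 h compound 37 °C, 2 h substrate RT. Signal: β-lactamase FRET emission ratio 460/535 nm. Measure: percent activation versus median 1 µM S1P response, basal-subtracted, per plate. Repeats: primary screen single test, confirmation screen in triplicate.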
M1 antagonist = M1 muscarinic receptor (rat) antagonism | P08482 | CHO-M1 cells, Fluo-4 calcium, ACh EC80 antagonist mode; stronger effect = lower value | B-score at 10 µM | 3.4% of 64,000 active | AID 628;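 active = calcium fluorescence response, raw or row-and-column corrected B-score, differing from the plate sample mean either way at a set confidence level, mostly lower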
RORA act = activators of human nuclear receptor RORA. CHO-K1 Gal4-RORA LBD luciferase reporter, luminescence; percent increase over mock-subtracted basal signal. activation, % at 10 µM. P35398. 1.5% of 65,000 active;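 active = activation above the mean of all tested compounds plus 3 SD, cut at about 49% in these data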;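 note: 0% = DMSO-treated RORA cells and 100% = added signal equal to DMSO minus mock-transfected cells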
SF-1 act = SF-1 (human) activation. Q13285. CHO-K1 Gal4-SF-1 LBD luciferase reporter; % increase over DMSO SF-1-specific signal. activation, % at 10 µM. 1.9% of 65,000 active;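 active = activation above the mean activation of all tested compounds plus 3 SD, cut at about 50% in these data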
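Assay system: CHO-K1 cells co-transfected with Gal4 DBD–human SF-1 LBD, 5xGal4 luciferase reporter; doses: 10 µM only; incubation: 20 h compound exposure at 37 °C after 1 h cell settling; signal: luciferase light emission; evaluation: percent activation versus DMSO; repeats: one test per compound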
S1P1 ag-PAM = activates or potentiates agonism at human S1P1 receptor; P21453; AID 449; activation, % at 9.5 µM; 0.57% of 56,000 active; S1P1 CRE-bla cells, forskolin, beta-lactamase FRET, potentiator mode; S1P1 agonist co-added at EC20, 2 nM; 100% = saturating reference agonist, 0% = basal;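 active = activation above a cutoff set at the mean activation of all tested compounds plus 3 SD, cut at about 54% in these data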;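 note: forskolin at 4 µM as EC80 and the EC20 agonist is SEW2871; 100% = SEW2871 at its EC100 plus forskolin at EC80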
Target sequence (P21453 whole entry, looked up): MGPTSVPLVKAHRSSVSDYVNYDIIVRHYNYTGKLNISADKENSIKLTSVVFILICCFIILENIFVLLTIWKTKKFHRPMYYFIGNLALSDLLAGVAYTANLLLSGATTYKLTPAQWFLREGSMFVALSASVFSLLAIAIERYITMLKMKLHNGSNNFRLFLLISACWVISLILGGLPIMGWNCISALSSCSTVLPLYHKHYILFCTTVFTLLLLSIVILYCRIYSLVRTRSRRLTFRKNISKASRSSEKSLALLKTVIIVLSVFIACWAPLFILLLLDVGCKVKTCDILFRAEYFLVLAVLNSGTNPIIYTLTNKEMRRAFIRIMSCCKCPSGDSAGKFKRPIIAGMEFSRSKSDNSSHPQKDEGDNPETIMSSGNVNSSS
* marks the source's active call; other numbers are inactive results; x = no result given. Rows were chosen to be rich in hits. Some 8.8% of all compounds tested hit in one or more screens of this group.

SMILES | M1 agonist | S1P3 agonist | M1 antagonist | RORA act | SF-1 act | S1P1 ag-PAM
Cc1cccc(NC(=O)Nc2ccc(C#N)cc2)n1 | 0.52 | -2 | -0.096 | -60 | -71 | 68
O=C(Nc1nc(-c2ccccc2)cs1)c1cccs1 | 0.68 | 0 | -0.87 | 57* | 18 | 11
CC1(C)CC(=O)C2=C(C1)N(Cc1ccco1)C(=O)C2(O)C(F)(F)F (stereo not given) | -0.71 | -4 | -0.93 | -12 | 5 | 0
Cc1ccc2c(C)nc(NC3=NCN(C(C)C)CN3)nc2c1 | -0.3 | 0 | -0.14 | -12 | -15 | -21
c1ccc(CCNc2ncnc3c2cnn3-c2ccccc2)cc1 | 1.2 | -1 | 0 | 56* | 14 | -24
C=CCSc1nc(C)c(CC(=O)OCC(C)C)c(=O)[nH]1 | -0.32 | -1 | 0.44 | 3 | -1 | -24
CCCOc1ccc(N2C(=O)CC(NCCCN3CCC(C(N)=O)CC3)C2=O)cc1 (stereo not given) | 0.0045 | 0 | -0.11 | 2 | 5 | x
Cn1c(CO)nc2cc(N)ccc21 | -0.3 | -1 | 0.57 | -10 | 16 | 7
CC(=O)Nc1cc2nn(-c3ccccc3)nc2cc1Cl | -0.024 | x | -0.25 | 13 | 11 | x
Cc1cccc(N2CCN(C(=O)CCCOc3ccccc3)CC2)c1C | -0.12 | 0 | -0.54 | 30 | 48 | x
CC(C)NC(=O)CCCc1ccccc1 | x | 1 | x | -10 | -5 | -2
CCOC(=O)c1c(C)oc2c1c(C(c1cccnc1)N1CCN(C)CC1)c(O)c1ccccc12 (stereo not given) | 3.4* | 1 | -0.0027 | -9 | -12 | 7
CSc1ccc(-c2cc(=O)c3ccccc3o2)cc1 | 0.71 | 0 | 0.55 | 32 | 63* | -6
CC(=O)c1ccc(OCC(C)C)c(CN2CCCCC2)c1 | -0.55 | 0 | -2 | -2 | 14 | -6
CCCCn1c(NC(=O)c2ccc(F)cc2)c(C#N)c2nc3ccccc3nc21 | 0.55 | 4.7* | 0.23 | -2 | -12 | -190
O=C(Nc1nc(-c2ccccn2)cs1)c1ccc(Cl)s1 | 0.55 | -2 | -1.2 | -65 | -95 | 50
CCOC(=O)c1sc2nc(N3CCOCC3)c3c(c2c1N)CCCC3 | -0.057 | 0 | 0.76 | -5 | -7 | -13
Cc1ccccc1-n1c(C)nnc1SCc1nc2ccccc2s1 | -0.23 | 0 | -0.89 | 58* | 55* | 11
CS(=O)(=O)c1ccc2nc(NC(=O)c3ccco3)sc2c1 | -0.42 | 0 | -0.04 | 66* | 74* | 2
COc1c(Cl)ccc(Cl)c1C(=O)OCC(=O)O | x | -1 | x | 15 | 5 | -8
CCCCN1CC(O)=C(c2nc3ccccc3s2)C1=N | -0.21 | 0 | 1.4 | 30 | 74* | -8
Clc1ccc2nc(N3CCN(c4ccccc4)CC3)sc2c1 | x | 0 | x | 28 | 72* | -6
Cc1c(C(=O)NCC2CCCO2)oc2ccc3c(c12)C(=O)CC(C)(C)O3 (stereo not given) | 0.28 | 0 | 1 | 11 | 62* | -8
Cc1ccc(C)c(N2CCN(C(=O)CCNC(=O)Cn3ccc4ccccc4c3=O)CC2)c1 | 0.061 | -1 | -0.74 | -8 | -15 | 14
CC(C)(C)NC(=O)CSc1nccn1Cc1ccccc1 | 0.089 | 0 | -1.2 | 4 | -10 | -19
SMILES | M1 agonist | S1P3 agonist | M1 antagonist | RORA act | SF-1 act | S1P1 ag-PAM
O=C(Nc1nc(-c2ccccc2)ns1)c1cccs1 | -1.4 | 0 | -0.094 | 34 | 76* | -9
O=C(NC1=NCCS1)C1Cc2ccccc2CN1C(=O)c1ccccc1 (stereo not given) | 0.24 | 2 | -0.51 | 10 | 15 | 11
COc1ccc(-c2cc(C(=O)N3CCN(C(c4ccccc4)c4ccccc4)CC3)no2)cc1 | -1.8 | -1 | 0.055 | 4 | -13 | -9
O=C(Nc1ccc(Cl)c(Cl)c1)c1ccncc1 | -1.3 | x | -1.4 | x | x | x
C=CCn1c(N)cc(=O)nc1SCC(=O)NC(C)c1ccccc1 (stereo not given) | -0.15 | -1 | -0.39 | 2 | 7 | x
Clc1ccccc1-c1nc(-c2ccccc2)n[nH]1 | -0.018 | 0 | 0.1 | 61* | 18 | 8
Cc1ccc(N2C(=O)c3n[nH]c(C)c3C2c2ccco2)cc1 (stereo not given) | -0.28 | 0 | -0.31 | 67* | 41 | -10
c1ccc(-n2ncc3c(NCCN4CCCCC4)ncnc32)cc1 | -0.58 | -1 | -2.1 | 40 | 69* | -1
O=S(=O)(NCc1cn2ccsc2n1)c1cccs1 | 0.43 | 0 | 0.2 | 6 | 1 | -36
CCOc1ccc2nc(NC(=O)C(CC)Sc3nc(C)cc(=O)[nH]3)sc2c1 (stereo not given) | -0.17 | -1 | 0.15 | 52* | 23 | x
O=C(Nc1ccccc1)Nc1ccccn1 | -0.25 | 0 | 0.48 | 15 | 33 | x
N#C/C(C(=O)N1CCCCC1)=C1\Nc2ccccc2S1 | -1.4 | -2 | -0.26 | 30 | 50* | 8
COc1cc(OC)c(NC2c3ccccc3C(=O)N2c2cc(C)ccn2)cc1Cl (stereo not given) | -0.66 | 0 | 0.19 | 84* | 39 | 9
COc1ccccc1C1C=C(c2ccccc2)Nc2nnnn21 (stereo not given) | x | -1 | x | 15 | 17 | 9
CCc1nnc(NC(=O)CCC(=O)N2CCN(C3CCCCC3)CC2)s1 | x | -1 | x | -13 | 9 | -10
Cc1cc(N2C(=O)C3C4C=CC(C4)C3C2=O)ccc1Br (stereo not given) | 1 | 1 | 0.32 | 1 | 6 | 23
Brc1cccc(-c2nnc(-c3ccccc3)o2)c1 | -0.18 | -1 | 0.0071 | 39 | 60* | x
N=C1C(c2nc3ccccc3[nH]2)=C(O)CN1c1ccccc1 | 0.67 | 0 | 0.65 | 44 | 50* | -2
CCCn1cnc2cc(NCc3cccc(OC)c3O)ccc21 | -0.55 | 0 | -0.9 | -1 | 2 | 4
Cc1ccc(-c2csc(NC(=O)c3ccno3)n2)cc1 | 0.18 | x | -0.98 | 60* | 28 | x
COc1ccc(CNc2ccc3c(c2)nc(C)n3C)cc1 | 0.2 | -1 | -0.32 | 38 | 79* | 27
Cc1cc(C)n(-c2ccc(Cl)c(C(=O)Nc3ccc(-c4nnc5n4CCCCC5)cc3)n2)n1 | -0.86 | 0 | -0.21 | 16 | -10 | 0
COc1cc(C)nc(N2CCC(C(=O)NC3CCCCC3)CC2)n1 | 0.024 | x | -0.12 | -4 | 10 | x
O=C(O)c1nc2ccccc2nc1C(=O)O | -0.51 | -1 | -0.16 | 44 | 58* | -15
CCOC(=O)C1CCN(C(=O)CCNC(=O)c2cc(OC)c(OC)c(OC)c2)CC1 | -0.023 | 1 | -0.017 | -20 | -5 | -6
